Results from ChEMBL document CHEMBL4699485, “Discovery and Development of SPR519 as a Potent, Selective, and Orally Bioavailable Inhibitor of PI3Kα and mTOR Kinases for the Treatment of Solid Tumors” (J Med Chem, 2020).
Activity calls are given as the source filed them. No cut-off for these calls is given here.

Key:
[1] = Metabolic stability in human liver microsomes assessed as parent compound remaining at 10 uM remaining after 120 mins in presence of NADPH by HPLC analysis; assay type: ADME, Microsome; conditions: read-out: Stabilty
Procedure, shortened: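 Compound at 10 µM was incubated with 0.5 mg/mL liver microsomes and 1 mM NADPH (final). Samples were taken at 0, 15, 30, 60 and 120 min and stopped with acetonitrile, then centrifuged and the supernatant analysed by HPLC. Percent parent remaining was set relative to the 0 min peak area (100%).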

[2] = Cmax in Swiss mouse at 3 mg/kg, po via gavage by LC-MS/MS analysis; assay type: ADME, organism-based; design: route oral, dose 3 mg/kg; conditions: in vivo
Procedure, shortened: (§1)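 Female Swiss mice (n=3/group), fasted overnight, given single oral gavage dose in 0.5% CMC/0.5% Tween 80 (10 mL/kg) at 1, 3 or 10 mg/kg. Serial blood sampling at 0.16–8 h into heparinized tubes. Plasma extracted with acetonitrile containing verapamil internal standard and quantified by LC-MS/MS. Cmax, Tmax, AUC and t1/2 derived from the concentration–time profile.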

[3] = Tmax in Swiss mouse at 3 mg/kg, po via gavage by LC-MS/MS analysis; assay type: ADME, organism-based; conditions: in vivo
Procedure, shortened: (§2)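 Female Swiss mice (n=3/group) were fasted overnight, then gavaged with compound in 0.5% CMC/0.5% Tween 80 at 10 mL/kg. Serial blood samples at 0.16, 0.5, 1, 2, 4, 6 and 8 h were taken into heparinized tubes and spun to plasma. Plasma was extracted with acetonitrile containing verapamil (400 ng/mL) and quantified by LC-MS/MS against plasma calibration curves. Tmax was derived from the concentration–time profile.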

[4] = Elimination half life in Swiss mouse at 3 mg/kg, po via gavage by LC-MS/MS analysis; assay type: ADME, organism-based; conditions: in vivo, read-out: beta t1/2 (converted); procedure, shortened: as §1
Homo sapiens = species on record: Homo sapiens; experiment: Channel blockade of human ERG G601S mutant expressed in mammalian expression system assessed as effect on surface expression of channel at 1 to 30 uM by HERG-Lite assay; conditions: dose microM 1-30
Procedure, shortened: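 HERG-lite assay scoring both channel blocking and trafficking inhibition, with test compound at 1, 10 and 30 µM. Geldanamycin (1 µM) served as the trafficking-inhibition reference and astemizole as the standard hERG binder.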

Cytochrome P450 2D6 = Cytochrome P450 2D6 (Homo sapiens, UniProt P10635); experiment: Inhibition of CYP2D6 in human liver microsomes using isoform-specific probe substrates preincubated for 5 mins followed by NADPH addition by LC-MS/MS analysis; assay type: ADME
Chain of Cytochrome P450 2D6 (P10635 whole entry, canonical isoform): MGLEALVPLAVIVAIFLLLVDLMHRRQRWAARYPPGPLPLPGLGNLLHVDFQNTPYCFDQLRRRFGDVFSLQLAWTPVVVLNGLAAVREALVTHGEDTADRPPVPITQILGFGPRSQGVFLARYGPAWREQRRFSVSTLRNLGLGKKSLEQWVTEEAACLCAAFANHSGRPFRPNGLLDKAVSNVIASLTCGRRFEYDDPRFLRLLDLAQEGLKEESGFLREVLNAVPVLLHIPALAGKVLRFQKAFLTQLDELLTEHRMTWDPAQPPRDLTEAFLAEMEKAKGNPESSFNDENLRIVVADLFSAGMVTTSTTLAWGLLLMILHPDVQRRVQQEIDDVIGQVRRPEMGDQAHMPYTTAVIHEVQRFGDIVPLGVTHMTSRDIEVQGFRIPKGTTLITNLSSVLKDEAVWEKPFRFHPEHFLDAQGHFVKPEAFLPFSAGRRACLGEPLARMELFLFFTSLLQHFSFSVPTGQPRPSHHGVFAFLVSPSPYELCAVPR
Procedure, shortened: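 Human liver microsomes premixed with buffer and a CYP-specific FDA-recommended probe substrate, then spiked with inhibitor, in duplicate. After 5 min preincubation at 37 °C, reaction started with NADPH and run at 37 °C for a set time, then quenched. Metabolite formation quantified by HPLC/LC-MS/MS to derive the concentration giving 50% inhibition.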

[5] = target: Inhibitor of nuclear factor kappa-B kinase subunit beta (Homo sapiens) (UniProt O14920); experiment: Inhibition of human IKBKB at 1 uM using fluorescently labeled peptide substrate measured after 3 hrs by microfluidic mobility shift assay relative to control
Chain of Inhibitor of nuclear factor kappa-B kinase subunit beta (Homo sapiens) (O14920 whole entry): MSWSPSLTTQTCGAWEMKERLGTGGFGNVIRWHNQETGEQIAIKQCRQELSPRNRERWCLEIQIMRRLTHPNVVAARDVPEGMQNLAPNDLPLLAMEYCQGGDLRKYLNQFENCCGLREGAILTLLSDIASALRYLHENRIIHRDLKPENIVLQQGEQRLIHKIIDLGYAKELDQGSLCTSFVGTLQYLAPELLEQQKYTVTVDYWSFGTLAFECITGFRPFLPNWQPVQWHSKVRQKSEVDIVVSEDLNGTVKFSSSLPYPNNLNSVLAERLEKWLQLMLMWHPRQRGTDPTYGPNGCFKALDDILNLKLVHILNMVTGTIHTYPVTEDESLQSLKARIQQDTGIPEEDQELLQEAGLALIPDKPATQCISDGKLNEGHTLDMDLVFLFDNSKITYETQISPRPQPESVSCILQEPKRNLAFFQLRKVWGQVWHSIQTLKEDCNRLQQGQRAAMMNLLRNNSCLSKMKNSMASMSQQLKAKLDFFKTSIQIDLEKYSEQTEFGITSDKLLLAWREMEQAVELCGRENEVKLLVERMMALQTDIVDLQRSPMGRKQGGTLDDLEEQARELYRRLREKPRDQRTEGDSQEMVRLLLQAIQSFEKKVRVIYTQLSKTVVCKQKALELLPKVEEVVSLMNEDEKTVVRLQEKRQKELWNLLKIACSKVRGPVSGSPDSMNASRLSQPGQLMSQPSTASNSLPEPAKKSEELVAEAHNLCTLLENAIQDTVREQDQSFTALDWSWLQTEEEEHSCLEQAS
Procedure, shortened: (§3)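 Single-concentration screen at 1 µM in duplicate, 1% final DMSO. Kinase (typically 1 nM), fluorescently labeled peptide substrate (typically 1 µM), ATP at Km and Mg²⁺ incubated about 3 h at 25 °C, then EDTA-quenched. Substrate and phosphorylated product separated by microfluidic electrophoresis and quantified by fluorescence.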

[6] = target: Inhibitor of nuclear factor kappa-B kinase subunit epsilon (Homo sapiens) (UniProt Q14164); experiment: Inhibition of human IKBKE at 1 uM using fluorescently labeled peptide substrate measured after 3 hrs by microfluidic mobility shift assay relative to control; procedure, shortened: as §3
Chain of Inhibitor of nuclear factor kappa-B kinase subunit epsilon (Homo sapiens) (Q14164 whole entry): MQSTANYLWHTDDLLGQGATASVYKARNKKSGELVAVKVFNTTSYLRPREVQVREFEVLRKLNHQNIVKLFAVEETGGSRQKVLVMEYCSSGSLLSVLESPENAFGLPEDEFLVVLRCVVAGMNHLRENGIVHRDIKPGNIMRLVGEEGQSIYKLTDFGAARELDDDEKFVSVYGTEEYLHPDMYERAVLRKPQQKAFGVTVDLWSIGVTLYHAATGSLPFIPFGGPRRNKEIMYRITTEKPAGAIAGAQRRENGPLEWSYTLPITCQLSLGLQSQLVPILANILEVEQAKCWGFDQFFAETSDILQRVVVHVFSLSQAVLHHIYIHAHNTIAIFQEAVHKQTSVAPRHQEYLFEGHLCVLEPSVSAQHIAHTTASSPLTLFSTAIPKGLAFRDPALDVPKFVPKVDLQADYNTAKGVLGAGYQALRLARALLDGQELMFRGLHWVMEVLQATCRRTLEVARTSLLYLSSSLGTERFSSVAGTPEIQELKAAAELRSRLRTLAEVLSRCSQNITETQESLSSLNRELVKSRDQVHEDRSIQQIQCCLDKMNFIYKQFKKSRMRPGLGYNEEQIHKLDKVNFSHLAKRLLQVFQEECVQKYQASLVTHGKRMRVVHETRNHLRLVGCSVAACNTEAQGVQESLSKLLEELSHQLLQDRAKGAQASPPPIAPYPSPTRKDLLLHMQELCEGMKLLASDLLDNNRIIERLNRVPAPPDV

[7] = target: Dual specificity mitogen-activated protein kinase kinase 2 (Homo sapiens) (UniProt P36507); experiment: Inhibition of human MEK2 at 1 uM using fluorescently labeled peptide substrate measured after 3 hrs by microfluidic mobility shift assay relative to control; procedure, shortened: as §3
Chain of Dual specificity mitogen-activated protein kinase kinase 2 (Homo sapiens) (P36507 whole entry): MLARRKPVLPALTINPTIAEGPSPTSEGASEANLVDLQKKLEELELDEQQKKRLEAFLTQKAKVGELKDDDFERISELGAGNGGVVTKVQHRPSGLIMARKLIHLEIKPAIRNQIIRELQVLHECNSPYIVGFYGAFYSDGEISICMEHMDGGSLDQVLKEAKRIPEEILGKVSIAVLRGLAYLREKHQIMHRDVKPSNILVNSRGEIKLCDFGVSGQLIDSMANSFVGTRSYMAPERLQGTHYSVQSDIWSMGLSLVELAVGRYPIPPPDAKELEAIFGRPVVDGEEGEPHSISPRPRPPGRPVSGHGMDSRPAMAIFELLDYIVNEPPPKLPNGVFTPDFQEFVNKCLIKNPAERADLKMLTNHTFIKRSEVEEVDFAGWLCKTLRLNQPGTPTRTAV

[8] = target: Ribosomal protein S6 kinase beta-1 (Homo sapiens) (UniProt P23443); experiment: Inhibition of human P70S6K1 at 1 uM using fluorescently labeled peptide substrate measured after 3 hrs by microfluidic mobility shift assay relative to control; procedure, shortened: as §3
Chain of Ribosomal protein S6 kinase beta-1 (Homo sapiens) (P23443 whole entry, looked up, canonical isoform): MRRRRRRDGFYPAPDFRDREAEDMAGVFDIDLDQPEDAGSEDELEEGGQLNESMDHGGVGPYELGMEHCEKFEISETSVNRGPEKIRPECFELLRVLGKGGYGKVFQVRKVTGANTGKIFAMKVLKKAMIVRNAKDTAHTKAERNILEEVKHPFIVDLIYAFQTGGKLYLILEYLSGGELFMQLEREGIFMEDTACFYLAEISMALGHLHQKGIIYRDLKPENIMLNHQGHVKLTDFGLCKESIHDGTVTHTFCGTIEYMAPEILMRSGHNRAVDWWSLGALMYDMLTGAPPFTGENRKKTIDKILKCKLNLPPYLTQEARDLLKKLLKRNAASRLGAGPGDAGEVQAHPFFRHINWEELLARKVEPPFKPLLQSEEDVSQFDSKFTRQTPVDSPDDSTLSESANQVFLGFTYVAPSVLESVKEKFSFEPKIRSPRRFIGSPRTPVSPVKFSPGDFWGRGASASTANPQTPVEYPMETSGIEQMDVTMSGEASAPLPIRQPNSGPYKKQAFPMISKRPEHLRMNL

[9] = target: Phosphatidylinositol 4,5-bisphosphate 3-kinase catalytic subunit delta isoform (Homo sapiens) (UniProt O00329); experiment: Inhibition of human PI3kdelta at 1 uM using fluorescently labeled peptide substrate measured after 3 hrs by microfluidic mobility shift assay relative to control; procedure, shortened: as §3
Chain of Phosphatidylinositol 4,5-bisphosphate 3-kinase catalytic subunit delta isoform (Homo sapiens) (O00329 whole entry, canonical isoform): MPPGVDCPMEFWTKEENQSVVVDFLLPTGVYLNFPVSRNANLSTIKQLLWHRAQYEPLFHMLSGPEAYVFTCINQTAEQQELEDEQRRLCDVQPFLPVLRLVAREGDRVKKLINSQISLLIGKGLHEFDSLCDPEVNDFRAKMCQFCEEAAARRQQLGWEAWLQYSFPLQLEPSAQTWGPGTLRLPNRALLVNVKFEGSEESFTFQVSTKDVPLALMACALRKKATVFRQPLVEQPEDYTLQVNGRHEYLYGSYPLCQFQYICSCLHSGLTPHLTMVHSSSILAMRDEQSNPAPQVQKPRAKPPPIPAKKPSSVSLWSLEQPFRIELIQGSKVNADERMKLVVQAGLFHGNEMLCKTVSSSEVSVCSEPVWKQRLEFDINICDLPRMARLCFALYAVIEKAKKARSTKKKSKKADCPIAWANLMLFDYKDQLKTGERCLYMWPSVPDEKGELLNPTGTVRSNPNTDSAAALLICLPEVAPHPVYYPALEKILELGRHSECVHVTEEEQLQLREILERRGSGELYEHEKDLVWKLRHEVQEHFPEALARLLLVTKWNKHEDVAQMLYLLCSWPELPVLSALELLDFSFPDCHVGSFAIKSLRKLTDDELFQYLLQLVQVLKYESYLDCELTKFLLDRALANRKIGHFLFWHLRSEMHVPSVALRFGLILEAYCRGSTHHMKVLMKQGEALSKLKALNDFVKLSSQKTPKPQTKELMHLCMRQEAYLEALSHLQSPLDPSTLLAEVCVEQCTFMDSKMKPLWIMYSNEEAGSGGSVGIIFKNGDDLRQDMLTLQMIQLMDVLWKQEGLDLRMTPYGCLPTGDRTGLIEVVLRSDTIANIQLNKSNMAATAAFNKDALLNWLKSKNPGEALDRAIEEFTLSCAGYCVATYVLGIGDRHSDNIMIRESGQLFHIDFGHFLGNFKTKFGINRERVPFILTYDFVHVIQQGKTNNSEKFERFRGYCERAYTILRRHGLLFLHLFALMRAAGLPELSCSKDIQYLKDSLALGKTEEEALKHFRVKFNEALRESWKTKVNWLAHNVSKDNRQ

[10] = Tmax in Swiss mouse at 10 mg/kg, po via gavage by LC-MS/MS analysis; assay type: ADME, organism-based; conditions: in vivo; procedure, shortened: as §2
[11] = Elimination half life in Swiss mouse at 10 mg/kg, po via gavage by LC-MS/MS analysis; assay type: ADME, organism-based; conditions: in vivo, read-out: beta t1/2 (converted); procedure, shortened: as §1
[12] = Toxicity in Swiss mouse assessed as change in body coat at 10 mg/kg, po administered twice daily via gavage for 5 days and measuring daily during compound dosing; assay type: organism-based; conditions: in vivo, 120 h, time 5 day
Procedure, shortened: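 Female Swiss mice (3 treated, 2 vehicle controls) received oral gavage twice daily for 5 days, with compound formulated in 0.5% CMC and Tween 80. Body weight, body temperature, body coat, feed intake, eyes, feces and general activity were observed daily.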

[13] = Toxicity in Swiss mouse assessed as piloerection at 30 mg/kg, po administered twice daily via gavage for 12 days and measured on day 9; assay type: organism-based; conditions: in vivo, 288 h, time 12 day
Procedure, shortened: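 Female Swiss mice (4 treated, 2 controls) were gavaged twice daily for 12 days, with compound in 0.5% CMC and Tween 80. Clinical signs including body coat, body weight, temperature, feed intake and general activity were monitored daily.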

[14] = Toxicity in Swiss mouse assessed as morphological changes in kidney at 30 mg/kg, po administered twice daily via gavage for 5 days and measured post last dose; assay type: organism-based; conditions: in vivo, 120 h, time 5 day
Procedure, shortened: (§4)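 Female Swiss mice (3 treated, 2 controls) were gavaged twice daily for 5 days, with compound in 0.5% CMC and Tween 80. After the last dosing the animals were sacrificed. Liver, kidney, lung, uterus and brain were excised and inspected visually for morphology and color change.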

[15] = Toxicity in Swiss mouse assessed as discoloration of uterus at 30 mg/kg, po administered twice daily via gavage for 5 days and measured post last dose; assay type: organism-based; conditions: in vivo, 120 h, time 5 day; procedure, shortened: as §4
[16] = Toxicity in Swiss mouse assessed as discoloration of brain at 30 mg/kg, po administered twice daily via gavage for 5 days and measured post last dose; assay type: organism-based; conditions: in vivo, 120 h, time 5 day; procedure, shortened: as §4
HCT-116 = experiment: Antitumor activity against human HCT-116 cells xenografted in CD1 nude mouse assessed as tumor growth inhibition at 2.5 mg/kg, po administered once daily for 21 days and measured on day 3; assay type: functional, organism-based; conditions: time 21.0 day
Procedure, shortened: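 Female CD1 nude mice bearing subcutaneous HCT116 xenografts, randomized at average tumor size 120–130 mm³, five per group. Dosed orally once daily at 2.5, 5, 10 or 20 mg/kg for 21 days alongside a vehicle control. Caliper measurement of tumor volume as (width² × length)/2, monitored every third day.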

SK-OV-3 [17] = experiment: Antitumor activity against human SK-OV-3 cells xenografted in CD1 nude mouse assessed as tumor growth inhibition at 2.5 mg/kg, po administered once daily for 27 days and measured on day 3; assay type: functional, organism-based; conditions: time 27.0 day
Procedure, shortened: (§5)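 Female CD1 nude mice bearing subcutaneous SK-OV-3 xenografts, randomized at average tumor size 120–130 mm³, five per group. Given oral doses of 2.5, 5 or 10 mg/kg once daily for 27 days alongside a vehicle control. Tumor volume from caliper length and width as (width² × length)/2, tracked every third day. Two-way ANOVA with Dunnett's test, n=5.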

SK-OV-3 [18] = experiment: Antitumor activity against human SK-OV-3 cells xenografted in po dosed CD1 nude mouse assessed as reduction in tumor volume administered once daily for 27 days and measured at 3 days interval during compound dosing; assay type: functional, organism-based; conditions: dose mg/kg 2.5-10, time 27.0 day; procedure, shortened: as §5

In the case of CN(C)C(=O)c1ccc(Oc2nc(-c3cnc(N)s3)nc(N3CCOCC3)n2)cc1, the remaining at 2 h, 10 µM [1] is reported as 98%, the Cmax [2] is reported as 6.9 µM and the Tmax [3] is reported as 1.5 h. For the same molecule, the half-life [4] was 2.7 h, the Activity (Homo sapiens) was “Active” and the IC50 (Cytochrome P450 2D6) was greater than 10 µM. It also gave an inhibition [5] of -3%, an inhibition [6] of -1% and an inhibition [7] of 1%. It also gave an inhibition [8] of -1%, an inhibition [9] of 88% and a Tmax [10] of 1.67 h. The half-life [11] was 2.52 h, the Activity [12] was “Non-Toxic” and the Activity [13] was “Toxic”. For the same molecule, the Activity [14] was “Non-Toxic”, the Activity [15] was “Non-Toxic” and the Activity [16] was “Non-Toxic”. The TGI (HCT-116) was “Active”, the TGI (SK-OV-3 [17]) was “Active” and the Activity (SK-OV-3 [18]) was “Dose-dependent effect”.
